Assay results: article PMC2151622 (The Journal of General Physiology, 2007)
Changes are numbered by the printed parent chain.

Key:
Type in all cases: cell-based, rabbit
D444A mutant EAAC1 = target: T1, D444A mutant EAAC1 (Oryctolagus cuniculus, UniProt P31597, D444A); assay: Blockade of sodium-dependent transient currents; settings: read-out: IC50 for substrates/blockers of charge movements, Xenopus oocytes, mean ± SEM
T1 sequence (P31597 1-524 D444A): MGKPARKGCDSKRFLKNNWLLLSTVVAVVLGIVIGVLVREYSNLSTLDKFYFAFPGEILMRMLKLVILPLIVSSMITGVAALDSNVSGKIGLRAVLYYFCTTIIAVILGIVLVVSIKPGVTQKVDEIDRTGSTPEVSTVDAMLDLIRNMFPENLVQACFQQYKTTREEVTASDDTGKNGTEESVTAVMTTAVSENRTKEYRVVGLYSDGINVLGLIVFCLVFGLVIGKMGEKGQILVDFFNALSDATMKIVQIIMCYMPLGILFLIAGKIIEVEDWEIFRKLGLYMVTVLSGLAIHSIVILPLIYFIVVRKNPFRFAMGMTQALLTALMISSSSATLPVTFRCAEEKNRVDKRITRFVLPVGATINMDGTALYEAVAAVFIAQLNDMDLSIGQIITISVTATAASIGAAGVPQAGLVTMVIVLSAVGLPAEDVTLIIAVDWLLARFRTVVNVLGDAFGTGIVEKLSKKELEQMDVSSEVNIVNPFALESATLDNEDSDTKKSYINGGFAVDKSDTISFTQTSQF

D444C-EAAC1 = target: T2, D444C-EAAC1 (Oryctolagus cuniculus, UniProt P31597, D444C); assay: Blockade of sodium-dependent transient currents; settings: D444C; for Decay time of transient currents blocked: 10 mM compound, at −100 mV; for IC50: read-out: IC50 for substrates/blockers of charge movements, Xenopus oocytes, mean ± SEM
T2 sequence (P31597 1-524 D444C): T1 sequence (P31597 1-524 D444A) with A444C
Summary of the method: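 Steps from −25 mV to −100…+40 mV. Transients taken as current without minus current with compound. Charge is the sum of integrals at −100 and +40 mV, normalised to 10 mM of the same compound. IC50 from a generalized Hill fit; decay from a first-order exponential; 3–10 oocytes.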

D444S-EAAC1 = target: T3, D444S-EAAC1 (Oryctolagus cuniculus, UniProt P31597, D444S); assay: Substrate-induced steady-state transport currents in oocytes expressing D444S; settings: 2 mM for L-aspartate and succinate, other concentrations not given
T3 sequence (P31597 1-524 D444S): T1 sequence (P31597 1-524 D444A) with A444S

WT-EAAC1 = target: T4, WT-EAAC1 (Oryctolagus cuniculus, UniProt P31597); settings: 2 mM, NaSCN-based buffer
T4 sequence (P31597 1-524): T1 sequence (P31597 1-524 D444A) with A444D
Summary of the method: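 Two-electrode voltage clamp of oocytes in buffer with all NaCl replaced by NaSCN, grounded through a 2% agarose/2 M KCl bridge. Compounds were 2 mM; TBOA (10 μM) was added to a stopped bath. Steps from −25 mV to −100…+40 mV. Net steady-state current (with minus without) was normalised to the L-aspartate current at +40 mV; mean ± SEM of 3 oocytes (L-aspartate n = 6).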

Structure (SMILES)	IC50 (D444A mutant EAAC1) [µM]	Decay time of transient currents blocked (D444C-EAAC1) [ms]	IC50 (D444C-EAAC1) [µM]	Induction of steady-state transport currents (D444S-EAAC1)	Effect on the anion conductance (WT-EAAC1)
N[C@@H](CC(=O)O)C(=O)O [L-Aspartate, L-aspartate]	720 ± 80	19.3 ± 1	12 ± 2	not observed	stimulated the anion conductance
O=C(O)CCC(=O)O [Succinate, succinate]	870 ± 110	15.7 ± 1.1	840 ± 70	did not induce any steady-state currents	not seen
